Several values for one entry are separate records, joined by “and”; a condition that tells them apart may be missing. Equal values may be shown once. Read-outs that look alike come from different tables or passages of the source.
Legend:
[1] = biological target: CR8 (DxDxD) domain of LRP (Homo sapiens, UniProt Q07954); test: Tryptophan fluorescence titration of amino acid ligands with CR8 domain; assay type: binding; conditions: for fold weaker Kd than lysine methyl ester: pH 5.5, I=0.02; for ΔG^u: unitary free energy; for slope of Debye–Hückel plot (−zA×zB): ionic-strength-dependence of binding
[2] = biological target: CR5 (DxDDD) domain of LRP (Homo sapiens, UniProt Q07954); test: Tryptophan fluorescence titration of amino acid ligands with CR5 domain; assay type: binding; conditions: for ΔG^u: unitary free energy
Procedure, shortened: (§1)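 Each CR domain (1–3 μM) was titrated at 298 K in buffer with 1 mM Ca2+ and 0.1% PEG 8000: 20 mM Mes at pH 5.5 or 20 mM Tris/HCl at pH 7.4, with NaCl set to the target ionic strength. Tryptophan emission (λex 280 nm) was read at the wavelength of maximal change and averaged over 120 s, with blank and dilution correction. Kd came from a non-linear single-site fit, using the protonated ligand fraction.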

[3] = tested on: cluster II CR domains of LRP; test: Fluorescence titrations, summary statements across several CR domains; assay type: binding
Procedure, shortened: as §1

[4] = biological target: D1085A (DxxxD) CR8 variant (Homo sapiens, UniProt Q07954, D1085A); test: Tryptophan fluorescence titration of amino acid ligands with CR8 variant D1085A; assay type: binding; conditions: for Kd: I=0.02, pH 5.5, 298 K; for ΔG^u: unitary free energy
Procedure, shortened: as §1

[5] = biological target: CR3 (DxDxD) domain of LRP (Homo sapiens, UniProt Q07954); test: Tryptophan fluorescence titration of amino acid ligands with CR3 domain; assay type: binding; conditions: for ΔG^u: unitary free energy
Procedure, shortened: as §1

[6] = cited from earlier work
[7] = pKa values used for correction of ligand concentration; assay type: physicochemical; conditions: pH 5.5
[8] = physiological ionic strength, binding favoured at pH 7.4
[9] = CR3, CR5 and CR8, I=0.02, both pH values
[10] = irrespective of ionic strength or pH, results not shown
[11] = Table 3, pH 7.4, ionic strength not given

Chain of CR5 (DxDDD) domain of LRP (Q07954 934-973 limits assumed): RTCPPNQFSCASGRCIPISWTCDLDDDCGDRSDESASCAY
Chain of D1085A (DxxxD) CR8 variant (Q07954 1060-1099 D1085A limits assumed): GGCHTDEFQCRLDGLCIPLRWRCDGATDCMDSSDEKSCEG
Chain of CR3 (DxDxD) domain of LRP (Q07954 852-892 limits assumed): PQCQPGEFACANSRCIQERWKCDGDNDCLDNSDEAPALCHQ
Chain of CR8 (DxDxD) domain of LRP (Q07954 1060-1099 limits assumed): as the sequence (Q07954 1060-1099 D1085A limits assumed) above, with A26D counted along it

## COC(=O)[C@H](C)N [Alanine methyl ester]
[1]
  Kd: 4900 ± 250 µM
  fold weaker Kd than lysine methyl ester: 28 fold
[1]; Table 3, pH 5.5
  ΔG°: -3.15 kcal/mol
[2]
  Kd: 4100 ± 240 µM
[2]; Table 3, pH 5.5
  ΔG°: -3.25 kcal/mol
[2]; pH 5.5
  fold weaker Kd than lysine methyl ester: 23 fold
[3]; CR5 and CR8
  ΔΔG° compared with lysine methyl ester: 1.86 to 1.98 kcal/mol

## COC(=O)[C@@H](N)CCCN=C(N)N [Arginine methyl ester]
[4]; I=0.02, pH 5.5
  ΔG°: -3.49 kcal/mol
  ΔG^u: -5.86 kcal/mol
[4]
  Kd: 2800 ± 110 µM
[4]; I=0.02, pH 7.4
  ΔG°: -3.13 kcal/mol
  ΔG^u: -5.5 kcal/mol
[1]; I=0.02, pH 5.5
  ΔG°: -5.02 kcal/mol
  ΔG^u: -7.39 kcal/mol
[1]; I=0.02, pH 5.5, 298 K
  Kd: 210 ± 10 µM
[1]; I=0.02, pH 7.4
  ΔG°: -4.68 kcal/mol
  ΔG^u: -7.05 kcal/mol
[1]; I=0.17, pH 5.5
  ΔG°: -4.23 kcal/mol
  ΔG^u: -6.6 kcal/mol
[1]; I=0.17, pH 5.5, 298 K
  Kd: 780 ± 10 µM
[1]; I=0.17, pH 7.4
  ΔG°: -4.42 kcal/mol
  ΔG^u: -6.79 kcal/mol
[2]; I=0.02, pH 5.5
  ΔG°: -4.83 kcal/mol
  ΔG^u: -7.19 kcal/mol
[2]; I=0.02, pH 5.5, 298 K
  Kd: 290 ± 10 µM
[2]; I=0.02, pH 7.4
  ΔG°: -4.42 kcal/mol
  ΔG^u: -6.76 kcal/mol
[2]; I=0.17, pH 5.5
  ΔG°: -4.18 kcal/mol
  ΔG^u: -6.55 kcal/mol
[2]; I=0.17, pH 5.5, 298 K
  Kd: 840 ± 50 µM
[2]; I=0.17, pH 7.4
  ΔG°: -4.25 kcal/mol
  ΔG^u: -6.62 kcal/mol
[2]; [8]
  difference in ΔG° between pH 5.5 and 7.4: 0.3 kJ/mol
[5]; I=0.02, pH 5.5
  ΔG°: -4.33 kcal/mol
  ΔG^u: -6.69 kcal/mol
[5]; I=0.02, pH 5.5, 298 K
  Kd: 680 ± 70 µM
[5]; I=0.02, pH 7.4
  ΔG°: -4.25 kcal/mol
  ΔG^u: -6.62 kcal/mol
[5]; I=0.17, pH 5.5
  ΔG°: -3.66 kcal/mol
  ΔG^u: -6.02 kcal/mol
[5]; I=0.17, pH 5.5, 298 K
  Kd: 2090 ± 160 µM
[5]; I=0.17, pH 7.4
  ΔG°: -4.23 kcal/mol
  ΔG^u: -6.6 kcal/mol

## COC(=O)[C@@H](N)Cc1c[nH]cn1 [Histidine methyl ester]
[6]; side chain (imidazole)
  pKa: 5.33
[4]; Table 3, pH 5.5
  ΔG°: -3.18 kcal/mol
[1]; Table 3, pH 5.5
  ΔG°: -4.83 kcal/mol
[2]; Table 3, pH 5.5
  ΔG°: -4.76 kcal/mol
[7]
  fraction of the imidazole protonated: ~ 40%
[3]; four domains, pH 5.5 and low ionic strength
  ΔΔG° compared with lysine methyl ester: 0.14 to 0.48 kcal/mol
[5]; Table 3, pH 5.5
  ΔG°: -3.99 kcal/mol

## COC(=O)[C@@H](N)CCCCN [Lysine methyl ester]
[6]; α-amino group
  pKa: 7.2
[4]
  Kd of D1085A, fold higher than for N^α-acetyl-lysine methyl ester: ~ 3 fold
  Kd: 3700 ± 130 µM
[4]; I=0.02, pH 5.5
  ΔG°: -3.32 kcal/mol
  ΔG^u: -5.69 kcal/mol
[4]; I=0.02, pH 7.4
  ΔG°: -3.27 kcal/mol
  ΔG^u: -5.64 kcal/mol
[4]; pH 5.5 and I=0.02
  fold decrease of Kd compared with N^α-acetyl-lysine methyl ester: less than 4 fold
[1]; 298 K, pH 7.4, I=0.17, from interpolated Kd
  ΔG°: -4.66 kcal/mol
[1]; I=0.02, pH 5.5
  ΔG°: -5.14 kcal/mol
  ΔG^u: -7.5 kcal/mol
[1]; I=0.02, pH 5.5, 298 K
  Kd: 170 ± 10 µM
[1]; I=0.02, pH 7.4
  ΔG°: -5.11 kcal/mol
  ΔG^u: -7.46 kcal/mol
[1]; I=0.17, pH 5.5
  ΔG°: -4.42 kcal/mol
  ΔG^u: -6.79 kcal/mol
[1]; I=0.17, pH 5.5, 298 K
  Kd: 570 ± 20 µM
[1]; I=0.17, pH 7.4
  ΔG°: -4.71 kcal/mol
  ΔG^u: -7.07 kcal/mol
[1]; at saturation (Figure 2)
  blue shift of CR8 tryptophan fluorescence: approximately 7 nm
[1]; pH 5.5
  slope of Debye–Hückel plot (−zA×zB): 2.2
[1]; pH 7.4, I=0.17, 294 K (Figure 2)
  maximum quench of CR8 fluorescence at saturation: 66%
[1]; pH 7.4, I=0.17, van't Hoff analysis
  ΔS°: 29 J·K^−1·mol^−1
[1]; pH 7.4
  slope of Debye–Hückel plot (−zA×zB): 1.5 and 1.53
[1]; physiological conditions of 310 K and I=0.17, pH 7.4
  ΔG: -4.57 kcal/mol
[1]; read-out: interpolated Kd, 298 K, pH 7.4, I=0.17, from van't Hoff plot
  Kd: 380 µM
[1]; van't Hoff plot 279–310 K, pH 7.4, I=0.17
  ΔH°: -2.56 kcal/mol
[2]; I=0.02, pH 5.5
  ΔG°: -5.11 kcal/mol
  ΔG^u: -7.46 kcal/mol
[2]; I=0.02, pH 5.5, 298 K
  Kd: 180 ± 10 µM
[2]; I=0.02, pH 7.4
  ΔG°: -4.85 kcal/mol
  ΔG^u: -7.22 kcal/mol
[2]; I=0.17, pH 5.5
  ΔG°: -4.4 kcal/mol
  ΔG^u: -6.76 kcal/mol
[2]; I=0.17, pH 5.5, 298 K
  Kd: 600 ± 40 µM
[2]; I=0.17, pH 7.4
  ΔG°: -4.64 kcal/mol
  ΔG^u: -7 kcal/mol
[3]; [9]
  fold reduction in Kd compared with N^α-acetyl-lysine methyl ester: 5–18 fold
  increase in ΔG° compared with N^α-acetyl-lysine methyl ester: 1.03 to 1.72 kcal/mol
[5]; I=0.02, pH 5.5
  ΔG°: -4.47 kcal/mol
  ΔG^u: -6.84 kcal/mol
[5]; I=0.02, pH 5.5, 298 K
  Kd: 530 ± 50 µM
[5]; I=0.02, pH 7.4
  ΔG°: -4.97 kcal/mol
  ΔG^u: -7.34 kcal/mol
[5]; I=0.17, pH 5.5
  ΔG°: -3.99 kcal/mol
  ΔG^u: -6.36 kcal/mol
[5]; I=0.17, pH 5.5, 298 K
  Kd: 1190 ± 110 µM
[5]; I=0.17, pH 7.4
  ΔG°: -4.68 kcal/mol
  ΔG^u: -7.05 kcal/mol
[5]; [8]
  difference in ΔG° between pH 5.5 and 7.4: 2.9 kJ/mol

## COC(=O)[C@H](CCCCN)NC(C)=O [N^α-acetyl-lysine methyl ester]
[4]; I=0.02, pH 5.5
  ΔG°: -2.58 kcal/mol
[4]
  Kd: 12800 ± 2000 µM
[4]; I=0.02, pH 7.4
  ΔG°: -2.58 kcal/mol
[4]; compared with domains with central aspartate
  loss of binding energy for D1085A: 0.837 to 1.22 kcal/mol
[1]; I=0.02, pH 5.5
  ΔG°: -3.42 kcal/mol
[1]; I=0.02, pH 5.5, 298 K
  Kd: 3100 ± 440 µM
[1]; I=0.02, pH 7.4
  ΔG°: -3.75 kcal/mol
[1]; I=0.17, pH 5.5
  ΔG°: -3.51 kcal/mol
[1]; I=0.17, pH 5.5, 298 K
  Kd: 2600 ± 280 µM
[1]; I=0.17, pH 7.4
  ΔG°: -3.42 kcal/mol
[2]; I=0.02, pH 5.5
  ΔG°: -3.75 kcal/mol
[2]; I=0.02, pH 5.5, 298 K
  Kd: 1800 ± 160 µM
[2]; I=0.02, pH 7.4
  ΔG°: -3.8 kcal/mol
[2]; I=0.17, pH 5.5
  ΔG°: -3.59 kcal/mol
[2]; I=0.17, pH 5.5, 298 K
  Kd: 2300 ± 490 µM
[2]; I=0.17, pH 7.4
  ΔG°: -3.54 kcal/mol
[3]; CR3, CR5 and CR8, two ionic strengths, pH 5.5 and 7.4
  range of ΔG° values: -3.8 to -3.42 kcal/mol
[5]; I=0.02, pH 5.5
  ΔG°: -3.47 kcal/mol
[5]; I=0.02, pH 5.5, 298 K
  Kd: 2900 ± 120 µM
[5]; I=0.02, pH 7.4
  ΔG°: -3.7 kcal/mol
[5]; I=0.17, pH 5.5
  ΔG°: -3.47 kcal/mol
[5]; I=0.17, pH 5.5, 298 K
  Kd: 2900 ± 280 µM
[5]; I=0.17, pH 7.4
  ΔG°: -3.56 kcal/mol

## CCOC(=O)[C@@H](N)CCCCN [lysine ethyl ester]
[1]; [10]
  binding affinity compared with lysine methyl ester: negligible difference
[2]; [10]
  binding affinity compared with lysine methyl ester: negligible difference
[5]; [10]
  binding affinity compared with lysine methyl ester: negligible difference

## NCCCC[C@H](N)C(=O)O [unmodified lysine, lysine]
[1]
  Kd: 1050 µM
  fold weaker Kd than lysine methyl ester: 6 fold

## Aspartate methyl ester
[4]
  fold weaker Kd of D1085A variant than of CR8: ~ 3 fold
[4]; Table 3, pH 5.5
  ΔG°: -0.86 kcal/mol
[4]; Table 3, pH 7.4
  ΔG°: -0.789 kcal/mol
[1]; Table 3, pH 5.5
  ΔG°: -1.51 kcal/mol
[1]; Table 3, pH 7.4
  ΔG°: -1.27 kcal/mol
[2]; Table 3, pH 5.5
  ΔG°: -1.67 kcal/mol
[2]; Table 3, pH 7.4
  ΔG°: -1.63 kcal/mol
[2]; [11]
  Kd: 63000 ± 5000 µM
[3]; Table 3 domains
  fold weaker Kd than lysine methyl ester: 65–450 fold
  ΔΔG° compared with lysine methyl ester: 2.46 to 3.63 kcal/mol
[3]; titrations repeated with EDTA to remove Ca^2+, results not shown
  perturbation of CR domain tryptophan fluorescence in presence of EDTA: no perturbation
[5]; Table 3, pH 5.5
  ΔG°: -1.48 kcal/mol
[5]; Table 3, pH 7.4
  ΔG°: -1.6 kcal/mol
[5]; [11]
  Kd: 66000 ± 11000 µM

From publication PMC3304490 (Biochemical Journal, 2012)
